“Also recorded” adds a separate entry of the source. Each block holds one compound with its values, some of them ahead of it.
Key:
[1] = molecular target: Taq DNA polymerase (Thermus aquaticus, UniProt P19821); assay: Taq DNA polymerase inhibition; assay type: biochemical; conditions: for inhibitory activity against Taq DNA polymerase (in words): PCR assay
[2] = tested on: SRP-ΔΔΔΔ (ΔΔΔΔpdr); assay: Yeast growth inhibition dose-response, SRP-ΔΔΔΔ; assay type: cell-based, Saccharomyces cerevisiae; conditions: 1–128 μM range
How it was run: (§1)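 S. cerevisiae haploid MATa deletion strains (wild-type reference BY4741) were grown in YPD at 25 °C. In a broth microdilution assay, an inoculum of OD620 0.001 (~25,000 cells/mL) was exposed to test compound at 1–128 μM in 1:2 serial dilutions. The zero control was eight technical replicates of 1% (v/v) DMSO.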

[3] = tested on: Δrad9 Δrad52 (ΔΔrad); assay: Yeast growth inhibition dose-response, Δrad9 Δrad52; assay type: cell-based, Saccharomyces cerevisiae; conditions: for cytotoxicity in ΔΔrad (in words): 1–128 μM range; for DNA damage in S. cerevisiae (in words): inferred from hypersensitivity of Δrad9 Δrad52
How it was run: as §1

[4] = molecular target: M-MLV Reverse Transcriptase (RT-MMLV) (Moloney murine leukemia virus, UniProt P03355); assay: Retrotranscription inhibition; assay type: biochemical, myeloid murine leukemia virus

Sequence of Taq DNA polymerase (P19821 whole entry): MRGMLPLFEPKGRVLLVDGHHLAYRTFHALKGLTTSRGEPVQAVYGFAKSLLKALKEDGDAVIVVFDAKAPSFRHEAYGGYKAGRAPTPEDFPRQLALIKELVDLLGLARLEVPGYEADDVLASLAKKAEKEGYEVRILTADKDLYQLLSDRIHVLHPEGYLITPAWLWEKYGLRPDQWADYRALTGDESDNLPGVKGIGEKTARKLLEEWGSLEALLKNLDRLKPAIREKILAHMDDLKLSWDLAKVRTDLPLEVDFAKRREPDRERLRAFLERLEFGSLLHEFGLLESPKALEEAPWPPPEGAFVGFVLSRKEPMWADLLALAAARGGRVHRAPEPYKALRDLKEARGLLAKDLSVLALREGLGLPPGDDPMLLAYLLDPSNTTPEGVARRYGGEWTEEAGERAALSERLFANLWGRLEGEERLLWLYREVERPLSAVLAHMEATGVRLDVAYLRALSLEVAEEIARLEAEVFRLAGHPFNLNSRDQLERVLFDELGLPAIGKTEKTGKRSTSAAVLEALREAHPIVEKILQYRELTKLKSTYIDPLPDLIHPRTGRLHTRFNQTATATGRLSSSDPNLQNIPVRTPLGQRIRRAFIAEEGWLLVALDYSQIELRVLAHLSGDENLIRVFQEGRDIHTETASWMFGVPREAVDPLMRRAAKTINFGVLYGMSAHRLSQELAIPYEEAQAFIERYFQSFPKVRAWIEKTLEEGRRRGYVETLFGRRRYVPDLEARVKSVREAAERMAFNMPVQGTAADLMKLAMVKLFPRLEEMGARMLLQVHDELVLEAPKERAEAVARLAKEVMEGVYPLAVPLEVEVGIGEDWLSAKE

inhibitory activity against Taq DNA polymerase (in words) [1]: low or null in vitro activity
Compound: O=c1cc(CCl)c2ccc(O)cc2o1 [Compound 2a, 4-(Chloromethyl)-7-hydroxy-2H-chromen-2-one]

inhibitory activity against Taq DNA polymerase (in words) [1]: low or null in vitro activity
Compound: O=c1cc(CCl)c2cc(O)ccc2o1 [Compound 2b, 4-(Chloromethyl)-6-hydroxy-2H-chromen-2-one]

IC50 [1]: 142 ± 3.4 µM
Compound: O=c1cc(CCl)c2ccc(O)c(O)c2o1 [Compound 2c, 4-(Chloromethyl)-7,8-dihydroxy-2H-chromen-2-one]

IC50 [1]: 20.7 ± 2.1 µM
Compound: O=c1cc(CCl)c2c(O)cc(O)cc2o1 [Compound 2d, 4-(Chloromethyl)-5,7-dihydroxy-2H-chromen-2-one]

IC50 [1]: 48.2 ± 1.2 µM
Compound: CC(=O)Oc1ccc2c(CSC(C)=O)cc(=O)oc2c1 [Compound 3c, 4-((Acetylthio)methyl)-2-oxo-2H-chromen-7-yl acetate]

IC50 [1]: 143 ± 4.22 µM
Compound: CC(=O)SCc1cc(=O)oc2cc(O)ccc12 [Compound 3d, S-((7-Hydroxy-2-oxo-2H-chromen-4-yl)methyl) ethanethioate]

IC50 [1]: 188 ± 19.4 µM
Compound: CC(=O)SCc1cc(=O)oc2ccc(O)cc12 [Compound 3e, S-((6-Hydroxy-2-oxo-2H-chromen-4-yl)methyl) ethanethioate]

inhibitory activity against Taq DNA polymerase (in words) [1]: absence of activity
Compound: COc1ccc2oc(=O)cc(CSC(C)=O)c2c1 [Compound 3f, S-((6-Methoxy-2-oxo-2H-chromen-4-yl)methyl) ethanethioate]

Compound: CC(=O)Oc1ccc2oc(=O)cc(CSC(C)=O)c2c1 [Compound 3g, 4-((Acetylthio)methyl)-2-oxo-2H-chromen-6-yl acetate]
cytotoxicity in ΔΔΔΔpdr strain (in words) [2]: cytotoxic
inhibitory activity against Taq DNA polymerase (in words) [1]: without activity; also recorded: did not show in vitro activity

Compound: C=CCCOc1ccc2ccc(=O)oc2c1 [Compound 4b, 7-(But-3-en-1-yloxy)-2H-chromen-2-one]
cytotoxicity in ΔΔΔΔpdr strain (in words) [2]: cytotoxic

Compound: C=CCCCOc1ccc2ccc(=O)oc2c1 [Compound 4c, 7-(Pent-4-en-1-yloxy)-2H-chromen-2-one]
cytotoxicity in ΔΔΔΔpdr strain (in words) [2]: cytotoxic

activity in RT-PCR assay (in words) [4]: did not show activity
Compound: O=c1cc(OCCCC2CO2)c2ccccc2o1 (stereo not drawn) [Compound 5a, 4-(3-(Oxiran-2-yl)propoxy)-2H-chromen-2-one]
cytotoxicity in ΔΔrad (in words) [3]: Cytotoxicity was observed
DNA damage in S. cerevisiae (in words) [3]: showed DNA damaging activity

activity in RT-PCR assay (in words) [4]: without activity
Compound: O=c1ccc2ccc(OCCC3CO3)cc2o1 (stereo not drawn) [Compound 5b, 7-(2-(Oxiran-2-yl)ethoxy)-2H-chromen-2-one]
cytotoxicity in ΔΔrad (in words) [3]: Cytotoxicity was observed
DNA damage in S. cerevisiae (in words) [3]: caused DNA damage; also recorded: showed DNA damaging activity

Compound: O=c1ccc2ccc(OCCCC3CO3)cc2o1 (stereo not drawn) [Compound 5c, 7-(3-(Oxiran-2-yl)propoxy)-2H-chromen-2-one]
cytotoxicity in ΔΔrad (in words) [3]: Cytotoxicity was observed
DNA damage in S. cerevisiae (in words) [3]: caused DNA damage; also recorded: showed DNA damaging activity

Compound: CCCCOc1ccc2ccc(=O)oc2c1 [Compound 6a, 7-Butoxy-2H-chromen-2-one]
cytotoxicity in ΔΔΔΔpdr strain (in words) [2]: cytotoxic

Compound: CCCCCCOc1ccc2ccc(=O)oc2c1 [Compound 6b, 7-(Hexyloxy)-2H-chromen-2-one]
cytotoxicity in ΔΔΔΔpdr strain (in words) [2]: cytotoxic

Compound: CCCCCCCOc1ccc2ccc(=O)oc2c1 [Compound 6c, 7-(Heptyloxy)-2H-chromen-2-one]
cytotoxicity in ΔΔΔΔpdr strain (in words) [2]: cytotoxic

Compound: CC(=O)OC[C@@H]1OC(Oc2ccc3ccc(=O)oc3c2)C(OC(C)=O)[C@H](OC(C)=O)C1OC(C)=O (stereo partly drawn) [Compound 7c, (2S,4R)-2-(Acetoxymethyl)-6-((2-oxo-2H-chromen-7-yl)oxy)tetrahydro-2H-pyran-3,4,5-triyl triacetate]
cytotoxicity in ΔΔΔΔpdr strain (in words) [2]: cytotoxic

Reference: PMC10373209 (ACS Omega, 2023)
